Results from ChEMBL document CHEMBL3826882, “Discovery of 1-((2R,4aR,6R,7R,7aR)-2-Isopropoxy-2-oxidodihydro-4H,6H-spiro[furo[3,2-d][1,3,2]dioxaphosphinine-7,2'-oxetan]-6-yl)pyrimidine-2,4(1H,3H)-dione (JNJ-54257099), a 3'-5'-Cyclic Phosphate Ester Prodrug of 2'-Deoxy-2'-Spirooxetane Uridine Triphosphate Useful for HCV Inhibition” (J Med Chem, 2016).
Blank lines part the entries; values can stand above or below the compound they belong to.

Legend:
Hepatocyte [1] = assay: Drug metabolism in human primary hepatocyte supernatant assessed as 1-((4R,5R,7R,8R)-8-hydroxy-7-(hydroxymethyl)-1,6-dioxaspiro[3.4]octan-5-yl)pyrimidine-2,4(1H,3H)-dione formation at 2 to 62.5 uM after 4 to 24 hrs using radiolabeled compound by HPLC analysis; format: ADME, cell-based; conditions: hepatocytes
Outline: (§1)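 Fresh primary hepatocyte cultures incubated with tritiated prodrug (5'-[3H]) at 2 and 62.5 µM for 4 and 24 h. Supernatants taken after protein precipitation and profiled by HPLC with radioactivity detection. Cell lysates profiled for metabolites by radio-LC. Cyclic monophosphate also measured by LC/MS/MS.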

Hepatocyte [2] = assay: Prodrug conversion in human primary hepatocytes assessed as 2'-deoxy-2'-spirooxetane uridine triphosphate level per million cells at 2 uM after 4 hrs using radiolabelled compound by LC-MS/MS analysis; format: ADME, cell-based
Outline: (§2)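 Study A: fresh primary hepatocyte cultures from mouse, rat, dog and human incubated with tritiated prodrug at 2 or 62.5 µM for 4 or 24 h. Triphosphate in cell lysates reported as pmol/million hepatocytes. Duplicate or single measurements.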

Hepatocyte [3] = assay: Prodrug conversion in human primary hepatocytes assessed as 2'-deoxy-2'-spirooxetane uridine triphosphate level per million cells at 62.5 uM after 4 hrs using radiolabelled compound by LC-MS/MS analysis; format: ADME, cell-based; outline: as §2
Hepatocyte [4] = assay: Drug metabolism in mouse primary hepatocyte supernatant assessed as 1-[(4aR,6R,7R,7aR)-2-hydroxy-2-oxidodihydro-4H-spiro[furo[3,2-d][1,3,2]dioxaphosphinine-7,2'-oxetan]-6-yl]pyrimidine-2,4(1H,3H)-dione formation at 2 to 62.5 uM after 4 to 24 hrs using radiolabelled compound by HPLC analysis; format: ADME, cell-based; conditions: hepatocytes; outline: as §1
[5] = Prodrug conversion in dog primary hepatocytes assessed as 2'-deoxy-2'-spirooxetane uridine triphosphate level per million cells at 2 uM after 24 hrs using radiolabelled compound by LC-MS/MS analysis; format: ADME, cell-based, Canis lupus familiaris, Hepatocyte; outline: as §2
[6] = Prodrug conversion in dog primary hepatocytes assessed as 2'-deoxy-2'-spirooxetane uridine triphosphate level per million cells at 62.5 uM after 4 hrs using radiolabelled compound by LC-MS/MS analysis; format: ADME, cell-based, Canis lupus familiaris, Hepatocyte; outline: as §2
Hepatocyte [7] = assay: Prodrug conversion in rat primary hepatocytes assessed as 2'-deoxy-2'-spirooxetane uridine triphosphate level per million cells at 62.5 uM after 4 hrs using radiolabelled compound by LC-MS/MS analysis; format: ADME, cell-based; outline: as §2
[8] = Drug metabolism in dog primary hepatocyte supernatant assessed as 1-((4R,5R,7R,8R)-8-hydroxy-7-(hydroxymethyl)-1,6-dioxaspiro[3.4]octan-5-yl)pyrimidine-2,4(1H,3H)-dione formation at 2 to 62.5 uM after 4 to 24 hrs using radiolabeled compound by HPLC analysis; format: ADME, cell-based, Canis lupus familiaris; conditions: hepatocytes
Outline: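 Study A: primary cultured hepatocytes (mouse, rat, dog, human) incubated with 2 or 62.5 µM 5'-[3H]-labelled prodrug for 4 and 24 h. Cell lysates were analysed for triphosphate. Supernatants were protein-precipitated and profiled by HPLC with radioactivity detection. Cyclic monophosphate was also assessed by LC/MS/MS.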

[9] = Tmax in rat liver at 50 mg/kg, po; format: ADME, organism-based
Outline: (§3)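 Single oral dose of 50 mg/kg formulated in 20% HP-β-cyclodextrin. Prodrug and its triphosphate were measured in plasma and liver (ng/mL or ng/g) over time, and Cmax, tmax, AUC, tlast and t1/2 were derived. For some analytes, data from two independent studies are reported.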

Hepatocyte [10] = assay: Prodrug conversion in human hepatocytes assessed as 2'-deoxy-2'-spirooxetane uridine triphosphate formation in presence of PDE4 inhibitor rolipram by LC-MS/MS analysis; format: ADME, cell-based
[11] = Cmax in dog plasma at 50 mg/kg, po; format: ADME, organism-based, Canis lupus familiaris; parameters: dose 50 mg/kg, route oral
Hepatocyte [12] = assay: Drug level in human hepatocytes treated with JNJ-54257099 in presence of CYP2C8 and CYP2C9 inhibitor montelukast by LC-MS/MS analysis; format: ADME, cell-based
[13] = AUC (0 to last) in rat plasma at 50 mg/kg, po; format: ADME, organism-based; parameters: dose 50 mg/kg, route oral, time 0 - last
Outline: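 Oral dose 50 mg/kg, formulated in 20% HP-β-cyclodextrin. Prodrug and triphosphate were measured in plasma and liver (ng/mL or ng/g). Parameters derived were Cmax, tmax, AUC0-last, AUC0-inf and t1/2. Some prodrug data come from two independent studies.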

Hepatocyte [14] = assay: Prodrug conversion in human hepatocytes assessed as 2'-deoxy-2'-spirooxetane uridine triphosphate formation in presence of CYP3A4 inhibitor ketoconazole by LC-MS/MS analysis; format: ADME, cell-based
Hepatocyte [15] = assay: Drug metabolism in human hepatocytes assessed as ((4R,5R,7R,8R)-5-(2,4-dioxo-3,4-dihydropyrimidin-1(2H)-yl)-8-hydroxy-1,6-dioxaspiro[3.4]octan-7-yl)methyl dihydrogen phosphate formation in presence of pan-CYP inhibitor 1-ABT by LC-MS/MS analysis; format: ADME, cell-based
Hepatocyte [16] = assay: Prodrug conversion in human cryopreserved hepatocytes assessed as 2'-deoxy-2'-spirooxetane uridine triphosphate level per million cells at 10 uM after 24 hrs by LC-MS/MS analysis; format: ADME, cell-based
Outline: (§4)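 Plated cryopreserved hepatocytes (study B) incubated with 10 µM unlabeled prodrug for 2, 8 or 24 h. Triphosphate measured in cell lysates and expressed as pmol/million hepatocytes. Quantification limit 2 ng/10^6 cells.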

[17] = Prodrug conversion in dog cryopreserved hepatocytes assessed as 2'-deoxy-2'-spirooxetane uridine triphosphate level per million cells at 10 uM after 2 hrs by LC-MS/MS analysis; format: ADME, cell-based, Canis lupus familiaris, Hepatocyte; outline: as §4
Hepatocyte [18] = assay: Drug metabolism in human hepatocytes assessed as ((4R,5R,7R,8R)-5-(2,4-dioxo-3,4-dihydropyrimidin-1(2H)-yl)-8-hydroxy-1,6-dioxaspiro[3.4]octan-7-yl)methyl dihydrogen phosphate formation in presence of CYP3A4 inhibitor ketoconazole by LC-MS/MS analysis; format: ADME, cell-based
[19] = Tmax in dog liver at 50 mg/kg, po; format: ADME, organism-based, Canis lupus familiaris; outline: as §3
Hepatocyte [20] = assay: Prodrug conversion in human cryopreserved hepatocytes assessed as 2'-deoxy-2'-spirooxetane uridine triphosphate level per million cells at 10 uM after 2 hrs by LC-MS/MS analysis; format: ADME, cell-based; outline: as §4
Hepatitis C virus = assay: Antiviral activity against HCV genotype 3a infected in homozygous cDNA-uPA chimeric SCID mouse bearing humanized hepatocytes assessed as change in HCV RNA level in serum at 100 mg/kg, po bid administered through gavage for 7 days by RT-PCR method; format: functional, Hepacivirus hominis, Hepatocyte
Outline: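 Male chimeric SCID cDNA-uPA+/+ mice with human hepatocyte liver (≥70% replacement by blood human albumin) and serum HCV RNA >1.0×10^6 copies/mL the week before dosing. Oral gavage for 7 days in 20% HP-β-CD, 50-200 mg/kg QD or BID. Serum sampled pre-dose on days 1, 2, 3, 5 and 7. Real-time PCR; mean change in log10 copies/mL, day 7 vs day 1 pre-dose.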

[21] = Prodrug conversion in dog cryopreserved hepatocytes assessed as 2'-deoxy-2'-spirooxetane uridine triphosphate level per million cells at 10 uM after 8 hrs by LC-MS/MS analysis; format: ADME, cell-based, Canis lupus familiaris, Hepatocyte; outline: as §4
Liver = assay: Cmax in rat liver assessed as 2'-deoxy-2'-spirooxetane uridine triphosphate at 50 mg/kg, po; format: ADME, organism-based; parameters: dose 50 mg/kg, route oral; conditions: in vivo
[22] = Stability in human HuH7 cells assessed as parent compound level at 100 uM incubated for 96 hrs by LC-MS analysis; format: ADME, cell-based; conditions: huh-7, 96 h
Outline: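 Huh-7 replicon-containing cells incubated 96h with prodrug at 100µM; cell lysates analysed by LC-MS for triphosphate and remaining unmetabolised prodrug.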

Hepatocyte [23] = assay: Prodrug conversion in rat primary hepatocytes assessed as 2'-deoxy-2'-spirooxetane uridine triphosphate formation measured at 2 hrs by LC-MS/MS analysis; format: ADME, cell-based
Outline: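 Hepatocyte primary cultures followed over time for triphosphate formation in cell lysates: rat and mouse up to 24 h, human up to 96 h.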

Drug metabolism (Hepatocyte [1]): metabolite_detected
Drug metabolism (Hepatocyte [2]): 0.023 pmol
Drug metabolism (Hepatocyte [3]): 0.24 pmol
Drug metabolism (Hepatocyte [4]): metabolite_detected
Drug metabolism [5]: 0.007 pmol
Drug metabolism [6]: 0.035 pmol
Drug metabolism (Hepatocyte [7]): 0.45 pmol
Drug metabolism [8]: metabolite_detected
Compound: [3H]C1O[P@](=O)(OC(C)C)O[C@@H]2[C@@H]1O[C@@H](n1ccc(=O)[nH]c1=O)[C@@]21CCO1 (stereo not given in full)

Compound: CC(C)O[P@@]1(=O)OC[C@H]2O[C@@H](n3ccc(=O)[nH]c3=O)[C@@]3(CCO3)[C@@H]2O1
Tmax [9]: 1 h
Drug metabolism (Hepatocyte [10]): metabolite_notdetected
Cmax [11]: 4650 ng/mL
Drug uptake (Hepatocyte [12]): Active
AUC(0-t) [13]: 7330 ng·h/mL
Drug metabolism (Hepatocyte [14]): metabolite_notdetected
Drug metabolism (Hepatocyte [15]): metabolite_notdetected
Drug metabolism (Hepatocyte [16]): 0.151 pmol
Drug metabolism [17]: < 2 ng
Drug metabolism (Hepatocyte [18]): metabolite_notdetected
Tmax [19]: 1 h
Drug metabolism (Hepatocyte [20]): 0.087 pmol
Activity (Hepatitis C virus): -1.08
Drug metabolism [21]: 0.004 pmol
Cmax (Liver): 73500 ng/g
Stability [22]: Stable
Drug metabolism (Hepatocyte [23]): metabolite_detected
